An excerpt weighted towards active compounds, which were near 1.8% of everything screened.
SKN-1 block: C. elegans SKN-1 inhibition. C. elegans VP596 Pgst-4::GFP/RFP ratio, acrylamide-induced, 24 h. 360,000 compounds, 0.49% hits. inhibition, % at 21.8 µM;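 active = interference check ratio from 0.5 to 1.5 plus GFP to RFP signal ratio inhibition reaching or exceeding a fixed threshold, cut at about 30% in these data, passing the limit was not always enough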
MT1-MMP act inh: MT1-MMP (human) activation inhibition | P50281 | HT1080 RFP-PRO-GFP cells, GFP/RFP ratio fluorescence, overnight; percent of plate control window, DMSO zero | GFP/RFP ratio change, % at 20 µM | 360,000 compounds, 0.061% hits | AID 651647;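 active = GFP/RFP ratio change of at least 30% with cell ATP level not reduced by more than half and red fluorescence within 50% of control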
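Compound: 20 µM single dose, 1% DMSO / System: HT1080 RFP-PRO-GFP cells / Controls: DMSO and RFP-L50D-GFP cell wells / Read-out basis: GFP/RFP fluorescence ratio / Schedule: overnight compound exposure at 37 °C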
Cneo AK release: Cryptococcus neoformans lysis via adenylate kinase release. C. neoformans lysis, adenylate kinase release luminescence, 4 h; normalised: neutral wells 0, clomiphene wells 100. lysis activity, % at 15 µM. 360,000 compounds, 0.2% hits;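 active = mean lysis activity across replicates of at least 80%, whatever share of replicates individually reach that level; inactive = mean lysis activity below 80%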
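Material: C. neoformans cells; Schedule: 4 h static compound exposure, 37 °C, read 1 h post-reagent; Measured by: adenylate kinase release luminescence; Read-out: signal increase indicating cell lysis; Controls: Clomiphene as positive lysis control.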
hiPSC survival: hiPSC single-cell survival enhancement; ATPlite luminescence; 100% = ROCK inhibitor wells, 0% = DMSO; survival enhancement, % at 20 µM; 360,000 compounds, 0.044% hits; in the data active = survival enhancement above about 18%;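 also: cells exposed to compounds for 16 hours before the ATP read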
rRNA inh HTS: selective bacterial rRNA inhibition in E. coli. 350,000 compounds, 1.6% hits. AID 720706. GFP signal change (wild-type ribosome), % (test concentration not listed). E. coli WT GFP vs humanized-ribosome RFP mutants, fluorescence, 24 h; stronger effect = lower value; DMSO median 0, no signal -100;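 active = significant combined selectivity score with lowered wild-type GFP, culture density cut under 30%, mutant RFP and density less affected; inactive = any of these conditions unmet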
DAGLB inhibitor: blocks human DAGLB lipase activity | Q8NCG7 | HEK293T DAGLB membrane lysate, EnzChek fluorogenic substrate | inhibition, % at 5.17 µM | 340,000 compounds, 0.059% hits; in the data active = inhibition above about 34%;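 also: 0% = enzyme with vehicle and 100% = wells lacking enzyme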
Target sequence (Q8NCG7 whole entry, looked up): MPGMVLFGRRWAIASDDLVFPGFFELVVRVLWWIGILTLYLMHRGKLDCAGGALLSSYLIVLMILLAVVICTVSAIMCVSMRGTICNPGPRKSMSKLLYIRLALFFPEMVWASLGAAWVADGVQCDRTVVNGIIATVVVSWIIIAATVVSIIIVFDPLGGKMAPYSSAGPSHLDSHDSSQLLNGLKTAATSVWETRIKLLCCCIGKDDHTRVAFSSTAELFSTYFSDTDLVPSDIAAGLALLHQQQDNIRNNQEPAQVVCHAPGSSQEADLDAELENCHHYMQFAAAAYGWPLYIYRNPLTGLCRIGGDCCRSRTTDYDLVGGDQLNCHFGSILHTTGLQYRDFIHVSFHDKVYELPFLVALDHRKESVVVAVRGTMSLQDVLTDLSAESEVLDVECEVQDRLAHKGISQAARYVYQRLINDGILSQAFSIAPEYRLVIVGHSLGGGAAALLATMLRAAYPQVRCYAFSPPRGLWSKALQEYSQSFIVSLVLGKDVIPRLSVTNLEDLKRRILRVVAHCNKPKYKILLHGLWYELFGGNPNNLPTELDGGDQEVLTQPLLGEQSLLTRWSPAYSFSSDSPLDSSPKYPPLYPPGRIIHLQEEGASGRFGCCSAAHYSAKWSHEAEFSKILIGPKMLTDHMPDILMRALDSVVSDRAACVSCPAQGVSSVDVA
* = called active by the depositor; . = no result shown.

SMILES	SKN-1 block	MT1-MMP act inh	Cneo AK release	hiPSC survival	rRNA inh HTS	DAGLB inhibitor
CN(C)c1cccc(-c2cc(Nc3ccc(C(C)(C)C)cc3)ncn2)c1	14	5	-1	-1	-9	.
CN(C)S(=O)(=O)c1cccc(C(=O)N=C2N=C3C=CC(Cl)=CN3Cc3ccccc32)c1	57*	-3	-17	0	13	-6
OCc1cccc(-c2csc(C(O)(c3ccccc3)C(F)(F)F)n2)c1 (stereo not drawn)	35*	1	1	1	-36	.
Cn1cc(CN2CCCC(C(=O)c3cc(F)ccc3F)C2)c2ccccc21 (stereo not drawn)	5	0	.	1	-10	-2
O=C(NCC1CCN(C(=O)C(=O)c2cc3ccccc3o2)CC1)c1ccc2c(c1)OCCCO2	.	.	.	.	-17*	.
Cn1c(=O)c2c(-c3ccccc3)n(-c3ccc(N)cc3)cc2n(C)c1=O	49*	-4	1	-1	3	.
CCc1ccc2nc(N(CCCN(C)C)C(=O)c3ccc(S(=O)(=O)N4CCc5ccccc5C4)cc3)sc2c1	-2	4	-2	0	-25*	-5
CN(C)CC#Cc1ccc([C@H]2[C@H](CO)N3CCCCN(C(=O)C4CC4)C[C@@H]23)cc1	.	.	-2	.	.	.
Fc1ccccc1NC(=S)NN(Cc1ccccc1)c1ccccc1	39*	-2	.	0	3	-1
N#Cc1ccsc1NC(=O)CSc1nnnn1-c1ccc(O)cc1	2	-12	.	0	-26*	0
COc1ccccc1Nc1nc(-c2cccc([N+](=O)[O-])c2)cs1	10	1	.	0	-2	-2
COc1ccc(/C=N/n2c(=O)[nH]c3c([nH]c4ccc(Br)cc43)c2=O)cc1CN1CCOCC1	37*	5	5	-1	.	1
O=C(O)c1ccc(OCC(O)Cn2c3ccccc3c3ccccc32)cc1 (stereo not drawn)	-8	-6	1	0	-46*	3
COc1ccc(NC(=O)Nc2ccc3c(c2)C(=O)N([C@@H](C)CO)C[C@H](C)[C@H](CN(C)S(=O)(=O)c2ccc(C)cc2)OCCCC[C@H](C)O3)cc1	.	.	-4	.	2	.
COc1ccc(S(=O)(=O)N(C)C[C@H]2OCCCC[C@H](C)Oc3ccc(NC(=O)Nc4ccc5c(c4)OCO5)cc3C(=O)N([C@H](C)CO)C[C@H]2C)cc1	.	.	0	.	-3	.
O=C(C[C@H]1CC[C@H](NC(=O)Nc2ccccc2F)[C@@H](CO)O1)NCc1ccc(Cl)cc1	.	.	-1	.	-1	.
COc1cc(/C=C/C(=O)OCC(=O)N2CCCc3ccccc32)ccc1O	-14	4	1	0	.	2
Cc1ccc(SCc2cc(-c3ccc(Cl)cc3)on2)cc1	-15	0	2	4	.	-27
CO[C@@H]1CN(C)C(=O)c2ccc(NC(=O)c3cnccn3)cc2OC[C@H](C)N(C)C[C@H]1C	.	.	-1	.	1	.
Cc1nc(NC(=O)C2CC3CCCC(C2)C3=O)sc1C (stereo not drawn)	33*	1	7	-1	.	1
COc1ccc(NC(=O)Nc2ccc3c(c2)C(=O)N([C@@H](C)CO)C[C@@H](C)[C@H](CN(C)C(=O)Cc2ccccc2)OCCCC[C@H](C)O3)cc1	.	.	115*	.	0	.
C[C@H](CO)N1C[C@H](C)[C@H](CN(C)S(C)(=O)=O)OCCCC[C@H](C)Oc2ccc(NC(=O)Nc3ccc(C(F)(F)F)cc3)cc2C1=O	.	.	0	.	2	.
O=C(C[C@H]1CC[C@H]2[C@@H](COC[C@H](O)CN2Cc2ccc(Oc3ccccc3)cc2)O1)N1CCc2ccccc2C1	.	.	51	.	-12	.
COCCCn1c(=O)c2ccccc2n(Cc2cccc(C)c2)c1=O	40*	-1	0	0	0	13
COC(=O)C1=C(C)NC(C)=C(C(=O)OC)C1C(=O)OCC(=O)N1c2ccccc2CC1C (stereo not drawn)	8	2	-2	4	-12*	1
SMILES	SKN-1 block	MT1-MMP act inh	Cneo AK release	hiPSC survival	rRNA inh HTS	DAGLB inhibitor
C/C(CC(=O)Nc1ccc(OCc2ccccc2)cc1)=N\NC(=O)C(=O)Nc1ccc(C)c(Cl)c1	38*	3	4	6	.	1
O=C(C[C@H]1CC[C@H](NC(=O)CCN2CCCCC2)[C@H](CO)O1)Nc1nccs1	.	.	.	.	5	.
CN1c2ccc(-c3ccccc3F)cc2[C@@H]2[C@@H](CCN2S(=O)(=O)c2ccccc2)[C@@H]1CO	.	.	1	.	3	.
Cc1ccc(-c2ccc(C3[C@H]4CNC[C@@H]3N4Cc3nccs3)cc2)cc1 (stereo partly drawn)	.	.	.	.	0	.
Cc1noc(C)c1S(=O)(=O)N(C)C[C@H]1Oc2ccc(NC(=O)CCCCCC(=O)Nc3ccccc3N)cc2CC(=O)N([C@H](C)CO)C[C@@H]1C	.	.	.	.	5	.
CN1CCN(CC(O)COc2ccc(OCC(O)CN3CCN(C)CC3)cc2)CC1 (stereo not drawn)	-15	0	-2	6	.	2
C[C@@H](NC(=O)C[C@H]1C[C@H]2c3cc(NC(=O)CC4CC4)ccc3O[C@H]2[C@@H](CO)O1)c1ccccc1	.	.	2	.	1	.
C[C@@H]1CN([C@@H](C)CO)C(=O)Cc2cc(NC(=O)CCCCCC(=O)Nc3ccccc3N)ccc2O[C@H]1CN(C)C(=O)Nc1ccc2c(c1)OCO2	.	.	.	.	4	.
COC(=O)CSc1nnc(SCc2ccc(OC)cc2)s1	39*	2	4	1	.	-1
Cc1c(NC(=O)c2ccc(-c3ccc([N+](=O)[O-])cc3Cl)o2)c(=O)n(-c2ccccc2)n1C	-3	7	.	2	-22*	0
O=C(C(=O)N1CCC(CNS(=O)(=O)c2ccccc2)CC1)c1cc2ccccc2o1	.	.	.	.	-13*	.
CCN(CC)S(=O)(=O)c1ccc(O)c(C(=O)OCC(=O)NC23CC4CC(CC(C4)C2)C3)c1	4	-1	6	-2	-21*	-2
O=C(N/N=C/c1ccco1)c1cc(-c2ccc(Cl)s2)[nH]n1	-4	4	.	-1	-26*	-8
N#Cc1c(N)nc(SCc2ccccc2)c(C#N)c1-c1ccco1	22	3	1	-1	-43*	-7
O=C(C[C@@H]1CC[C@@H](NC(=O)Nc2ccccc2F)[C@@H](CO)O1)NCc1ccc(Cl)cc1	.	.	-2	.	-5	.
COc1ccc(Cl)cc1NC(=O)COC(=O)CNC(=O)c1ccc([N+](=O)[O-])c(C)c1	8	1	0	0	.	-1
CC12CCC(C(=O)N3CCC(Cc4ccccc4)CC3)(C(=O)C1=O)C2(C)C (stereo not drawn)	14	0	.	-1	-23*	-3
O=C(c1ccccc1F)N1CC2(C1)[C@@H](c1ccccc1)[C@@H](CO)N2CC1CCCC1	.	.	.	.	-48	.
CO[C@@H]1CN(C)C(=O)c2cc(NC(C)=O)ccc2OC[C@H](C)N(C(=O)c2cnccn2)C[C@H]1C	.	.	1	.	3	.

Assay outcomes deposited in PubChem by several laboratories.
